Measurements: ChEMBL document CHEMBL3085714 (J Med Chem, 2013)

Columns and labels:
[1] = target: T1, Mitogen-activated protein kinase 14 (Homo sapiens, UniProt Q16539); assay: Inhibition of p38alpha MAP kinase in human whole blood assessed as inhibition of LPS-induced TNFalpha release by ELISA
[2] = target: T1, Mitogen-activated protein kinase 14; assay: Competitive inhibition of p38alpha MAP kinase (unknown origin) in presence of 100 uM ATP
[3] = target: T1, Mitogen-activated protein kinase 14; assay: Inhibition of p38alpha MAP kinase in human whole blood assessed as inhibition of LPS-induced TNFalpha release at 100 uM by ELISA
[4] = tested on: Liver microsome; assay: Metabolic stability in female rat liver microsomes; type: ADME
How it was run: (§1)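 Pooled liver microsomes, male and female, from rat and human were incubated separately. Time–concentration profiles of metabolite formation were followed by LC-MS. Incubations were run in triplicate and reported as mean ± SEM.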

[5] = tested on: Liver microsome; assay: Metabolic stability in male human liver microsomes; type: ADME; how it was run: as §1
[6] = tested on: Liver microsome; assay: Metabolic stability in male rat liver microsomes; type: ADME; how it was run: as §1
[7] = Metabolic stability in human/rat liver microsomes at 1 mg/ml after 180 mins by LC/MS analysis; type: ADME, Microsome; conditions: read-out: Stability
How it was run: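 Rat and human liver microsomes were incubated with microsomal protein standardized to 1 mg/mL. Aliquots were withdrawn immediately after reaction start and at 10, 20, 40, 60, 120 and 180 min, then analysed by LC-MS.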

[8] = tested on: Liver microsome; assay: Metabolic stability in female human liver microsomes; type: ADME; how it was run: as §1
[9] = species on record: Mus musculus; assay: Metabolic stability in C57BL/6 mouse assessed as M-732 metabolite level in blood after 72 hrs by LC-MS/MS analysis; type: ADME, organism-based
[10] = species on record: Mus musculus; assay: Metabolic stability in C57BL/6 mouse assessed as M-734 metabolite level in blood after 72 hrs by LC-MS/MS analysis; type: ADME, organism-based
[11] = Tmax in C57BL/6 mouse at 10 mg/kg, po; type: ADME, organism-based; set-up: dose 10 mg/kg, route oral; conditions: in vivo
[12] = Cmax in C57BL/6 mouse at 10 mg/kg, po; type: ADME, organism-based; set-up: dose 10 mg/kg, route oral; conditions: in vivo
How it was run: (§2)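 Male Black 6 C57 mice were dosed orally at 10 mg/kg. Plasma was sampled for up to 72 h postdose. Parent drug was quantified by LC-MS/MS after derivatization with 4-pyridinylboronic acid (70 °C, 40 min). Parameters came from noncompartmental analysis of mean plasma concentration–time profiles.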

[13] = tested on: Mus musculus; assay: Terminal elimination rate in C57BL/6 mouse at 10 mg/kg, po; type: ADME, organism-based; set-up: dose 10 mg/kg, route oral; conditions: in vivo
[14] = tested on: Mus musculus; assay: Half life in C57BL/6 mouse at 10 mg/kg, po; type: ADME, organism-based; set-up: dose 10 mg/kg, route oral; conditions: in vivo; how it was run: as §2
[15] = AUC (0 to t) in C57BL/6 mouse at 10 mg/kg, po; type: ADME, organism-based; set-up: dose 10 mg/kg, route oral; conditions: plasma; how it was run: as §2
[16] = AUC (0 to infinity) in C57BL/6 mouse at 10 mg/kg, po; type: ADME, organism-based; set-up: time infinity, dose 10 mg/kg, route oral; conditions: plasma; how it was run: as §2
[17] = species on record: Mus musculus; assay: Metabolic stability in C57BL/6 mouse assessed as M-605 metabolite level in blood after 72 hrs by LC-MS/MS analysis; type: ADME, organism-based
[18] = species on record: Mus musculus; assay: Metabolic stability in C57BL/6 mouse assessed as M-603 metabolite level in blood after 72 hrs by LC-MS/MS analysis; type: ADME, organism-based
[19] = target: T1, Mitogen-activated protein kinase 14; assay: Competitive inhibition of p38alpha MAP kinase (unknown origin) at 10 uM in presence of 100 uM ATP

T1 sequence (Q16539 whole entry): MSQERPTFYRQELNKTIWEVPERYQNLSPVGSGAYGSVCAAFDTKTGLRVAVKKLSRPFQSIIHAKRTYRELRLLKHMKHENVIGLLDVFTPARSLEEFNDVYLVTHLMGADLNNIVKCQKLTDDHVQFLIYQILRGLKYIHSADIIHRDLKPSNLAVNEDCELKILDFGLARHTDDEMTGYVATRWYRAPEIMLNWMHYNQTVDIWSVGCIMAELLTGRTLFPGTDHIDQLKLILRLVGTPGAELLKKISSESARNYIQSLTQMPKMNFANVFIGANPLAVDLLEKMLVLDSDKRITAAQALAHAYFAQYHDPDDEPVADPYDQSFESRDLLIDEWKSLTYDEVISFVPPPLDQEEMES

IC50 [1] [nM]	IC50 [2] [nM]	SMILES	further results
287	1.8	Cc1cc(F)c(NC(=O)c2ccsc2)cc1Nc1ccc2c(c1)OCc1ccc(OC[C@H]3COC(C)(C)O3)cc1C2=O	
631	8	O=C1c2cc(OCCCO)ccc2COc2cc(Nc3ccc(F)cc3F)ccc21	
	17	O=C(Nc1cc(Nc2ccc3c(c2)OCc2cc(OCCN4CCOCC4)ccc2C3=O)ccc1F)c1ccccc1	inhibition [3]: 36%
1910	95	O=C1c2ccccc2CCc2cc(Nc3ccc(F)cc3F)ccc21	Stability [4]: Unstable; Stability [5]: Unstable; Stability [6]: Unstable; remaining at 3 h [7]: 43%; Stability [8]: Unstable
58700	147	Nc1ccccc1Nc1ccc2c(c1)OCc1cc(OCCN3CCOCC3)ccc1C2=O	
	563	CC1(C)OC[C@@H](COc2cccc3c2COc2cc(Nc4ccc(F)cc4F)ccc2C3=O)O1	inhibition [3]: 48.6%
37900	21	O=C1c2ccc(OCC[C@@H](O)CO)cc2COc2cc(Nc3ccc(F)cc3F)ccc21	
	85	Cc1ccccc1Nc1ccc2c(c1)OCc1cc(OCCN3CCOCC3)ccc1C2=O	inhibition [3]: 30.3%
	557	O=C1c2ccc(OCCC3CCOCC3)cc2COc2cc(Nc3ccc(F)cc3F)ccc21	
233	14	O=C1c2cc(OC[C@H](O)CO)ccc2COc2cc(Nc3ccc(F)cc3F)ccc21	Stability [9]: Unstable; Stability [10]: Unstable; Tmax [11]: 1 h; Cmax [12]: 627 ng/mL; Kel [13]: 0.0243 h⁻¹; t1/2 [14]: 3.95 h; AUC(0-t) [15]: 6590 ng·h/mL; AUC(0-inf) [16]: 6990 ng·h/mL; Stability [17]: Unstable; Stability [18]: Unstable
71800	33	O=C1c2ccc(OCCN3CCOCC3)cc2COc2cc(Nc3ccc(F)cc3F)ccc21	
	160	Cc1cc(F)ccc1Nc1ccc2c(c1)OCc1cc(OCCN3CCOCC3)ccc1C2=O	
683	205	Nc1ccc2c(c1)C(=O)c1ccc(Nc3ccccc3N)cc1OC2	
1250	49	O=C1c2ccc(Nc3ccc(F)cc3F)cc2CCc2ccc(O)cc21	remaining at 3 h [7]: 70%
	63	COc1cccc2c1COc1cc(Nc3ccc(F)cc3F)ccc1C2=O	inhibition [3]: 44.7%
	10	O=C(Nc1ccc(F)c(Nc2ccc3c(c2)OCc2c(OCCN4CCOCC4)cccc2C3=O)c1)c1ccccc1	inhibition [3]: 39%
1100	28	O=C1c2cc(NCCN3CCOCC3)ccc2COc2cc(Nc3ccc(F)cc3F)ccc21	
	34	O=C1c2ccc(Nc3ccc(F)cc3F)cc2OCc2c(OCCN3CCOCC3)cccc21	inhibition [3]: 32.2%
1940	43	Nc1ccc2c(c1)C(=O)c1ccc(Nc3ccc(F)cc3F)cc1OC2	
5700	103	Nc1ccc2c(c1)C(=O)c1ccc(Nc3ccc(F)cc3)cc1OC2	
2430	651	Nc1cccc(Nc2ccc3c(c2)OCc2ccc(N)cc2C3=O)c1	
	516	CC1(C)OC[C@@H](CCOc2ccc3c(c2)COc2cc(Nc4ccc(F)cc4F)ccc2C3=O)O1	

IC50 [1] [nM]	IC50 [2] [nM]	SMILES	further results
	218	COc1ccc2c(c1)COc1cc(Nc3ccc(F)cc3F)ccc1C2=O	
1170	151	Nc1ccc2c(c1)C(=O)c1ccc(Nc3ccc(F)cc3N)cc1OC2	
71800	132	COc1ccc2c(c1)COc1cc(Nc3ccccc3N)ccc1C2=O	
51400	25	O=C(Nc1cccc(Nc2ccc3c(c2)OCc2c(OCCN4CCOCC4)cccc2C3=O)c1)c1ccoc1	
4710	115	COc1ccc2c(c1)C(=O)c1ccc(Nc3ccc(F)cc3F)cc1OC2	
94800	41	Nc1cc(F)ccc1Nc1ccc2c(c1)OCc1cc(OCCN3CCOCC3)ccc1C2=O	
1440	207	CC1(C)OC[C@@H](COc2ccc3c(c2)C(=O)c2ccc(Nc4ccc(F)cc4F)cc2OC3)O1	
28200	27	O=C1c2ccc(OC[C@@H](O)CO)cc2COc2cc(Nc3ccc(F)cc3F)ccc21	
148	1.7	Cc1cc(F)c(NC(=O)c2ccsc2)cc1Nc1ccc2c(c1)OCc1ccc(OCCN3CCOCC3)cc1C2=O	
588	20	O=C1c2cc(OCCO)ccc2COc2cc(Nc3ccc(F)cc3F)ccc21	
7810	74	Nc1ccc2c(c1)C(=O)c1ccc(Nc3cc(F)c(F)cc3F)cc1OC2	
22000		O=C1c2ccccc2COc2cc(Nc3ccc(F)cc3F)ccc21	
429	21	O=C1c2cc(OCCN3CCOCC3)ccc2COc2cc(Nc3ccc(F)cc3F)ccc21	
	> 10000	O=C1c2ccc(Nc3ccc(F)cc3F)cc2OCc2cccc(OC[C@H](O)CO)c21	
684	146	Nc1cccc(Nc2ccc3c(c2)OCc2ccc(OCCN4CCOCC4)cc2C3=O)c1	
	22	CC(=O)OCCOc1ccc2c(c1)C(=O)c1ccc(Nc3ccc(F)cc3F)cc1OC2	
38100	53	CN(C)CCOc1ccc2c(c1)COc1cc(Nc3ccc(F)cc3F)ccc1C2=O	
	4200	O=c1c2ccccc2ccc2cc(Nc3ccc(F)cc3F)ccc12	
18600		O=C1c2cc(OCCC3CCCCC3)ccc2COc2cc(Nc3ccc(F)cc3F)ccc21	inhibition [19]: 41.3%
	13	O=C1c2ccc(Nc3ccc(F)cc3F)cc2CCc2ccc(OCCCO)cc21	remaining at 3 h [7]: 90%
91200	665	CC1(C)OC[C@@H](COc2ccc3c(c2)COc2cc(Nc4ccc(F)cc4F)ccc2C3=O)O1	
1060	101	CCN(CC)CCOc1ccc2c(c1)C(=O)c1ccc(Nc3ccc(F)cc3F)cc1OC2	

IC50 [1] [nM]	IC50 [2] [nM]	SMILES	further results
	94	COc1cccc2c1COc1cc(Nc3ccccc3N)ccc1C2=O	
	481	CC1(C)OC[C@H](COc2cccc3c2COc2cc(Nc4ccc(F)cc4F)ccc2C3=O)O1	inhibition [3]: 42.4%
	42	O=C1c2ccc(Nc3ccc(F)cc3F)cc2OCc2c(OC[C@H](O)CO)cccc21	inhibition [3]: 48.5%
	763	Nc1ccc2c(c1)C(=O)c1ccc(Oc3ccc(F)cc3F)cc1OC2	
1850	122	O=C1c2cc(O)ccc2COc2cc(Nc3ccc(F)cc3F)ccc21	
490	107	Nc1ccccc1Nc1ccc2c(c1)OCc1ccc(OCCN3CCOCC3)cc1C2=O	
	87	COc1cccc2c1COc1cc(Nc3ccc(F)cc3N)ccc1C2=O	
	571	O=C1c2ccc(Nc3ccc(F)cc3F)cc2OCc2c(OCCC3CCOCC3)cccc21	
591	61	O=C1c2cc(OC[C@@H](O)CO)ccc2COc2cc(Nc3ccc(F)cc3F)ccc21	
	72	Nc1cc(F)ccc1Nc1ccc2c(c1)OCc1c(OCCN3CCOCC3)cccc1C2=O	inhibition [3]: 38.8%
583	19	O=C1c2ccc(Nc3ccc(F)cc3F)cc2CCc2ccc(OCCO)cc21	remaining at 3 h [7]: 86%
	280	COc1cccc2c1C(=O)c1ccc(Nc3ccc(F)cc3F)cc1OC2	
	819	O=C1c2cc(NCCN3CCOCC3)ccc2COc2cc(Oc3ccc(F)cc3F)ccc21	
364	79	O=C1c2cc(OCCC3CCOCC3)ccc2COc2cc(Nc3ccc(F)cc3F)ccc21	
		O=C1c2ccc(Nc3ccc(F)cc3F)cc2CCc2ccc(OC[C@@H](O)CO)cc21	remaining at 3 h [7]: 100%
1300	48	CC1(C)OC[C@H](COc2ccc3c(c2)C(=O)c2ccc(Nc4ccc(F)cc4F)cc2OC3)O1	
	> 10000	O=C1c2ccc(Nc3ccc(F)cc3F)cc2OCc2cccc(OC[C@@H](O)CO)c21	
4540	111	Nc1ccc2c(c1)C(=O)c1ccc(Nc3ccccc3F)cc1OC2	
1560	3	O=C(Nc1ccc(F)c(Nc2ccc3c(c2)OCc2ccc(OCCN4CCOCC4)cc2C3=O)c1)c1ccccc1	
1650	44	COc1ccc2c(c1)C(=O)c1ccc(Nc3ccc(F)cc3F)cc1CC2	remaining at 3 h [7]: 85%
90400	25	O=C1c2ccc(Nc3ccc(F)cc3F)cc2OCc2c(OC[C@@H](O)CO)cccc21	
